From PubChem
NPY2 pot ag = NPY-Y2 potentiators or agonists, primary screen, cell-based; cells expressing NPY-Y2, potentiator/agonist read-out; hit rate 0.45% among 220,000; activation, % at 3.6 µM; AID 1359, 2008; in the data active = activation above about 27%;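 also: cells stimulated with NPY near EC25 plus isoproterenol at EC100; 0% = vehicle plus submaximal agonist and 100% = vehicle plus saturating agonist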
RAM network inh = inhibitors of the yeast RAM network, primary screen, dse1pr::URA3 reporter, 5-FOA selection. S. cerevisiae dse1pr::URA3 reporter, 5-FOA growth OD615, 2 d; analog-sensitive cbk1-as2 kinase mutant strain. inhibition, % at 50 µM. hit rate 1.8% among 190,000. AID 868, 2007;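 active = inhibition above a set limit, 3 SD over mean compound inhibition, cut at about 8.4% in these data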;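 also: 0% = DMSO-only wells with no growth and 100% = 10 µM 1-NA-PP1 full growth; inhibition rescues growth on 5-FOA so higher OD means more RAM inhibition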
NPY-Y2 antag = NPY-Y2 receptor antagonists, primary screen, cell-based | Neuropeptide Y receptor type 2 (Homo sapiens), P49146 | NPY-Y2 expressing cells, antagonist mode | inhibition, % at 2.7 µM | hit rate 0.99% among 140,000; in the data active = inhibition above about 17%;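 also: 0% = vehicle with agonist challenge and 100% = reference antagonist with challenge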
NPY Y1 blocker = NPY-Y1 receptor antagonists, primary screen, cell-based; Neuropeptide Y receptor type 1 (Homo sapiens), P25929; HEK293-CNG Y1 cells, membrane potential fluorescence; NPY at EC95, then isoproterenol; inhibition, % at 3.6 µM; hit rate 1% among 200,000; AID 1040, 2008;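 active = inhibition above the campaign mean inhibition of all tested compounds plus 3 SD, cut at about 20% in these data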;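 also: 0% = DMSO wells given NPY plus isoproterenol and 100% = isoproterenol alone without NPY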
Target sequence (P25929 whole entry, looked up): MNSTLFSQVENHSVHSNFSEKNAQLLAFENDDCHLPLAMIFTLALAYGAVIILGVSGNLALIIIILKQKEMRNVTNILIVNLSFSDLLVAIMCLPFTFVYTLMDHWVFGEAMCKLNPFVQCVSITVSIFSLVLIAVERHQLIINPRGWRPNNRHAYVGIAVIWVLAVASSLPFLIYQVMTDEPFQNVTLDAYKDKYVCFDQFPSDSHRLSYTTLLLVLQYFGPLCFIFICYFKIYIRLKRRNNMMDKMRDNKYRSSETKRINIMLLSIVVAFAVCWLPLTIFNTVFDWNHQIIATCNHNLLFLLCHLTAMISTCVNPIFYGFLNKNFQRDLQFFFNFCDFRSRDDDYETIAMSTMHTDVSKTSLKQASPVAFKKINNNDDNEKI
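Test system: HEK293 cells co-expressing NPY Y1 receptor and cyclic-nucleotide gated channel; Also added: NPY (25 nM), isoproterenol (1 µM), Ro 20-1724 (25 µM); Compound dosing: one concentration, 3.6 µM, in 0.4% DMSO; Timing: dye 3 h, compound 60 min room temperature, stimulation 45 min; Technique: Membrane-potential fluorescent dye readout.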
INS promoter inh = inhibitors of insulin promoter-driven GFP, primary screen, imaging, TRM-6 cells, eGFP reporter, cell count | reporter expression induced with tamoxifen | inhibition, % at 2 µM | hit rate 0.9% among 130,000 | AID 1273, 2008;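 active = inhibition above the mean plus 3 SD, with well images judged a real hit on visual review, cut at about 60% in these data, passing the limit was not always enough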
NPY-Y1 PAM-ag = NPY-Y1 receptor potentiators or agonists, primary screen, cell-based. Neuropeptide Y receptor type 1 (Homo sapiens), P25929. NPY-Y1 expressing cells, potentiator/agonist activation. activation, % at 3.6 µM. hit rate 0.37% among 220,000; in the data active = activation above about 33%, passing the limit was not always enough;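 also: cells stimulated with NPY at EC10 then isoproterenol at EC100; 0% = low agonist plus stimulus and 100% = saturating agonist plus stimulus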
* marks the source's active call; other numbers are inactive results; / = no result given. Rows were chosen to be rich in hits. Some 3.8% of all compounds tested hit in one or more screens of this group.

SMILES | NPY2 pot ag | RAM network inh | NPY-Y2 antag | NPY Y1 blocker | INS promoter inh | NPY-Y1 PAM-ag
COc1ccc(CCN(Cc2nc(-c3ccccc3)no2)Cc2nc(-c3ccccc3)no2)cc1OC | 4 | 9.0* | 3 | 4 | 0 | 5
Cc1ccc2c(c1)-c1c(ssc1=S)C(C)(C)N2C(=O)CSC1=NCCS1 | 24 | 5 | -6 | -7 | 0 | 14
O=C(NC1=NCCS1)c1ccc(Cl)c(S(=O)(=O)N2CCOCC2)c1 | -3 | 3 | / | 0 | -17 | -19
Cc1nc2ccccc2nc1OCc1ccccc1 | 0 | 0 | 5 | 3 | / | 0
CCN(CC)S(=O)(=O)c1ccc(/C=C/C(=O)Nc2ccc(F)cc2F)cc1 | 4 | 1 | 4 | 0 | / | 18
Cc1cc2ccccc2c(=O)n1CC(=O)N1CCN(c2cccc(Cl)c2)CC1 | 12 | 5 | 3 | 0 | -23 | 21
COc1cc(C(=O)NCCC(C)C)ccc1OCc1ccc(Cl)cc1Cl | 1 | 9.8* | 5 | 7 | 7 | 10
COC(=O)c1ccc(-c2nn(C)c(=O)c3ccccc23)cc1 | 8 | 2 | 4 | -4 | / | -7
COc1ccc(CNc2nc3ccccc3n2CCN2CCCCC2)c(OC)c1 | -7 | 1 | 26* | 29* | / | -29
N=c1n(CCN2CCCCC2)c2ccccc2n1CC(O)c1ccc(Cl)c(Cl)c1 (centres undefined) | -23 | 2 | 53* | 36* | -21 | -37
CCCc1nccn1S(=O)(=O)c1cc(OC)ccc1OC | 8 | 1 | 1 | -2 | 75* | -9
COc1ccc(N2C(S)=C(C#N)C(=O)NC23CCCCC3)cc1 | 5 | 1 | / | -3 | -72 | -1
C/C(=N\Nc1ccc(C#N)cc1[N+](=O)[O-])c1ccc(C)o1 | -16 | / | / | / | / | 1
Cc1cc(C(C)(C)C)oc1C(=O)N(CC(=O)NC1CCCC1)Cc1ccccc1Cl | -20 | 1 | 27* | 26* | -16 | -31
Nc1nc(SCC(=O)N2CCc3ccccc3C2)[nH]c(=O)c1-c1ccccc1 | -7 | 0 | 0 | 0 | 75* | -16
Cc1nn(C(C)(C)C)c(OC(=O)c2ccco2)c1Sc1ccccc1 | 12 | 6 | 6 | 3 | -39 | 0
C/C(=N\NC(=O)CNC(=O)C1COc2ccccc2O1)c1ccc(Cl)cc1 (centres undefined) | 6 | / | / | / | / | 4
Cc1ccc(C)c(S(=O)(=O)N2CCN(c3ncccn3)CC2)c1 | 11 | 2 | / | 0 | / | -9
O=C(N/N=C/c1ccccc1)c1sccc1OCc1ccc(F)cc1 | -19 | 0 | 20* | 1 | 11 | -12
CC1(C)Cc2c(c(N3CCOCC3)nc3sc4c(NCc5ccccc5)nnnc4c23)CS1 | -9 | 8.7* | -2 | -1 | 0 | -2
CCOC(=O)C1=C(O)/C(=C/c2ccc(OCC(=O)O)c(OC)c2)SC1=Nc1ccc(OCC)cc1 | 10 | 4 | 3 | -1 | 10 | -31
Oc1ccc(Cl)cc1-c1cc(C(F)(F)C(F)F)nc(-c2ccccc2)n1 | 7 | 8 | 1 | -7 | -1 | 10
O=C(CCN1C(=O)/C(=C/c2ccccc2)SC1=S)NNC(=O)c1ccncc1 | -4 | 8.8* | / | 3 | / | -6
O=C(NCc1ccccn1)c1ccccc1-c1ccccc1 | -3 | 0 | / | 1 | / | -9
Cc1ccc(CNC(=O)c2ccc(-n3cccc3)cc2)cc1 | -14 | 3 | / | 7 | 100* | -8
Cc1nn(-c2ccccc2)c(C)c1/C=N/NC(=O)CSc1nnc(SCc2ccc(Cl)cc2)s1 | 2 | 0 | 6 | -1 | / | 17
CCCCSc1nc(C)c(C(C)=O)cc1C#N | -18 | 10* | 2 | 5 | -15 | -40
CCOC(=O)c1nnn(-c2nonc2N)c1CSc1ccccn1 | 0 | 0 | 2 | 0 | / | -4
Cc1ccc(C)c(S(=O)(=O)N2C(=S)NC(=O)C2C(C)C)c1 (centres undefined) | 2 | 1 | 1 | 1 | 80* | 5
